This is an account of results in ChEMBL document CHEMBL2331476, “A novel semisynthetic flavonoid 7-O-galloyltaxifolin upregulates heme oxygenase-1 in RAW264.7 cells via MAPK/Nrf2 pathway” (J Med Chem, 2013).

SMILES strings stand for the structures. Calls of active or inactive are those of the source. The rule behind the calls is not given here.

Experiment [1] addresses T1, Nuclear factor erythroid 2-related factor 2 (Mus musculus) (UniProt Q60795).
T1 sequence (whole entry): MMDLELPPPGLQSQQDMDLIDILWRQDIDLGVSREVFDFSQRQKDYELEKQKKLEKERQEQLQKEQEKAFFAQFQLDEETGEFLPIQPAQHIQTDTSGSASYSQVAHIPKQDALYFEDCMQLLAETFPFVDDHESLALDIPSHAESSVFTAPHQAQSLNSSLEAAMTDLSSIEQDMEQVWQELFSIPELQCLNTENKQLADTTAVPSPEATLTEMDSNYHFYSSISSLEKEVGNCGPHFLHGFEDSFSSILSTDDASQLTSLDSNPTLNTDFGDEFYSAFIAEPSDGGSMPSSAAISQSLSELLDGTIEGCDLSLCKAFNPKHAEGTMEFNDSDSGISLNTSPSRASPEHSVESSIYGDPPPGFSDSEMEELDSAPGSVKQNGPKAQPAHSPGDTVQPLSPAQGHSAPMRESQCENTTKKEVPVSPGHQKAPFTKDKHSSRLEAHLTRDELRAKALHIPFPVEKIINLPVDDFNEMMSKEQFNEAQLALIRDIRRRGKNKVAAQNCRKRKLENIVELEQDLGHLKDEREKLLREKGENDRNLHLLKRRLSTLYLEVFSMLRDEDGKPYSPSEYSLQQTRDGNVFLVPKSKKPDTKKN
Description: Activation of Nrf2 in mouse RAW264.7 cells assessed as induction of Hmox1 mRNA expression at 50 uM after 6 hrs by real-time PCR analysis in presence of SB203580. In kind it is cell-based. Summed up:
(§1)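 Pretreatment 30 min with 0.1% DMSO, 15 μM PD98059, 15 μM SB203580 or 30 μM SP600125, then 50 μM agent for 6 h in serum-free medium. Hmox1 mRNA by TaqMan qPCR normalized to Gapdh, given as percent of agent-induced expression; mean ± SD of three experiments.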

Experiment [2] deals with T1, Nuclear factor erythroid 2-related factor 2 (Mus musculus). As to the kind of experiment: Activation of Nrf2 in mouse RAW264.7 cells assessed as induction of Hmox1 mRNA expression at 50 uM after 6 hrs by real-time PCR analysis in presence of SP600125. The experiment is classed as cell-based. Summed up:
as §1
On the technique in general: Quantitative PCR measures a nucleic acid by following its amplification.

Experiment [3] has the same target. Description: Activation of Nrf2 in mouse RAW264.7 cells assessed as reduction of KEAP1 protein level at 50 uM after 3 hrs by Western blotting analysis. In kind it is cell-based. Summed up:
(§2)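 Whole-cell lysates (20 μg/lane) from serum-starved RAW264.7 cells given 10-50 μM for 6 h or 50 μM for 1-6 h in serum-free medium, 0.1% DMSO vehicle. Keap1 and actin detected by chemiluminescent Western blot; Keap1 band intensity normalized to actin, mean of three experiments.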

Experiment [4] has the same target. As to the kind of experiment: Activation of Nrf2 in mouse RAW264.7 cells assessed as upregulation of HO1 protein expression at 25 uM after 6 hrs by Western blotting analysis. The experiment is classed as cell-based. The method, boiled down:
(§3)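 HO-1 protein in whole-cell lysates (20 μg/lane) of serum-starved RAW264.7 cells after 6 h at 10-50 μM or 50 μM for 1-6 h in serum-free medium, 0.1% DMSO control. Chemiluminescent Western blot; HO-1 densitometry normalized to actin, mean of three experiments.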
(In general: A western blot detects proteins with antibodies after separation by electrophoresis.)

Experiment [5] shares this target. As to the kind of experiment: Activation of Nrf2 in mouse RAW264.7 cells assessed as reduction of KEAP1 protein level at 10 to 50 uM after 6 hrs by Western blotting analysis. In kind it is cell-based. The method, boiled down:
as §2

For experiment [6] the target is unchanged. Description: Activation of Nrf2 in mouse RAW264.7 cells assessed as cytosolic accumulation at 50 uM after 2 hrs by Western blotting analysis. In kind it is cell-based. The method, boiled down: (§4)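 Serum-starved RAW264.7 cells treated 30 min to 3 h (10-50 μM for 3 h, or 50 μM time course); 0.1% DMSO control, 50 μM quercetin positive control. Cytosolic fraction from hypotonic HEPES pH 7.9 buffer with 0.1% NP-40; nuclear fraction by 420 mM NaCl extraction. 30 μg/lane blotted for Nrf2 and actin; Nrf2/actin densitometry, mean of three experiments.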

Experiment [7] has the same target. Description: Activation of Nrf2 in mouse RAW264.7 cells assessed as upregulation of HO1 protein expression at 10 uM after 6 hrs by Western blotting analysis. The experiment is classed as cell-based. Summed up: as §3
The target in experiment [8] is Mitogen-activated protein kinase 1 and 3 (ERK2 and ERK1) (Mus musculus) (UniProt P63085+Q63844). As to the kind of experiment: Activation of ERK1/2 in mouse RAW264.7 cells assessed as phosphorylation at 50 uM up to 3 hrs by Western blotting analysis. In kind it is cell-based. The method, boiled down:
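RAW264.7 cells (passage 5-25) seeded at 1 × 10⁵ cells/cm², serum-starved overnight, then exposed in serum-free medium for 30 min to 3 h; 0.1% DMSO vehicle; 75 ng/mL EGF for 30 min as positive control. Whole-cell lysates (20 μg/lane) on 10% SDS-PAGE, blotted for phospho-ERK1 (Thr202/Tyr204), phospho-ERK2 (Thr185/Tyr187) and total ERK1/2, chemiluminescent detection.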

The target of experiment [9] is T1, Nuclear factor erythroid 2-related factor 2 (Mus musculus). Description: Activation of Nrf2 in mouse RAW264.7 cells assessed as induction of Hmox1 mRNA expression at 50 uM after 6 hrs by real-time PCR analysis in presence of […] N-acetyl-L-cysteine. The experiment is classed as cell-based.
Another experiment concerns RAW264.7. As to the kind of experiment: Induction of ROS generation in mouse RAW264.7 cells at 50 uM after 2 hrs by flow cytometric analysis. In kind it is functional. The method, boiled down:
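Serum-starved RAW264.7 cells treated 2 h at 10-50 μM; 100 μM TBHP for 30 min as positive control. Medium replaced, cells loaded with 10 μM carboxy-H₂DCFDA for 15 min at 37 °C. Flow cytometry (488 nm excitation, 525 nm emission, 10,000 events) gave percentage of cells with raised ROS; mean ± SD of three experiments.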

The target in experiment [10] is T1, Nuclear factor erythroid 2-related factor 2 (Mus musculus). As to the kind of experiment: Activation of Nrf2 in mouse RAW264.7 cells assessed as upregulation of HO1 protein expression at 10 to 50 uM after 6 hrs by Western blotting analysis. In kind it is cell-based. Summed up:
as §3

Experiment [11] has the same target. As to the kind of experiment: Activation of Nrf2 in mouse RAW264.7 cells assessed as nuclear accumulation at 25 uM after 3 hrs by Western blotting analysis. In kind it is cell-based. The method, boiled down: as §4
For experiment [12] the target is unchanged. As to the kind of experiment: Activation of Nrf2 in mouse RAW264.7 cells assessed as upregulation of HO1 protein expression at 50 uM after 6 hrs by Western blotting analysis. In kind it is cell-based. Summed up: as §3
The target in experiment [13] is MAP kinase p38 (Homo sapiens) (UniProt O15264+Q15759+Q16539+P53778). Description: Activation of p38MAPK in mouse RAW264.7 cells assessed as phosphorylation at Thr180/Tyr182 at 50 uM after 30 mins to 4 hrs by Western blotting analysis. Particulars: TDE = time-dependent effect. In kind it is cell-based. Summed up:
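p38 phosphorylation at Thr180/Tyr182 and total p38 probed in whole-cell lysates (35 μg/lane) of serum-starved RAW264.7 cells treated for 30 min to 4 h in serum-free medium. Positive controls were 5 μM anisomycin or 75 ng/mL EGF for 30 min. Chemiluminescent Western detection.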

Chain of Mitogen-activated protein kinase 1 and 3 (ERK2 and ERK1) (Mus musculus) (P63085 whole entry, looked up): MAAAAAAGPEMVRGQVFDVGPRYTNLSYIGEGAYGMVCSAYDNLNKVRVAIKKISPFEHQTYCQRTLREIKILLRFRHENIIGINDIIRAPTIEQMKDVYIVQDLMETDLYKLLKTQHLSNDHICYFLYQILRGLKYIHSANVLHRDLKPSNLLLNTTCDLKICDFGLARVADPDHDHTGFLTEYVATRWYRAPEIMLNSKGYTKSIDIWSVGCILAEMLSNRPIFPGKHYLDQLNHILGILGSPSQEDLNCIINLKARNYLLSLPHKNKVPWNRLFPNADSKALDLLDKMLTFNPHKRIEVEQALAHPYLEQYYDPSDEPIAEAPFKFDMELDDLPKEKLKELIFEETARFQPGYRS
Chain of Mitogen-activated protein kinase 1 and 3 (ERK2 and ERK1) (Mus musculus) (Q63844 whole entry, looked up): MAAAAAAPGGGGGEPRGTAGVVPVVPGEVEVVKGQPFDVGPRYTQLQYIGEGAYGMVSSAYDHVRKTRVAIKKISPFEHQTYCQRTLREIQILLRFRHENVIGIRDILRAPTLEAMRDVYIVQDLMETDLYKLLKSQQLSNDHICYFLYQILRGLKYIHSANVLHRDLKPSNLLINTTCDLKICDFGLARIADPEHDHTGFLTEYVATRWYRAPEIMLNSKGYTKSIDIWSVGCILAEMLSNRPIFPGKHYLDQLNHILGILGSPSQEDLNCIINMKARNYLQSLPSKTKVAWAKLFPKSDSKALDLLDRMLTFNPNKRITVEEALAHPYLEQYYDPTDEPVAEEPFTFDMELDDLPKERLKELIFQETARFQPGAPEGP

As to `O=C(Oc1cc(O)c2c(c1)O[C@H](c1ccc(O)c(O)c1)[C@@H](O)C2=O)c1cc(O)c(O)c(O)c1`, the outcome in experiment [1], in experiment [8] and in experiment [9] was inactive. Besides, the Activity in experiment [2] was 90%; in [5], “Dose-dependent effect”; in the experiment on RAW264.7, 29%; in experiment [10], “Dose-dependent effect”; in experiment [13] it was “tde”. The outcome in [3], in [6] and in experiment [11] was Active. The fold change (FC) is 1.6 in [4], 1.1 in [7] and 2.3 in [12].
